Reference: ChEMBL document CHEMBL1151702, “Using an aryl phenanthroimidazole moiety as a conjugated flexible intercalator to improve the hybridization efficiency of a triplex-forming oligonucleotide” (Bioorg Med Chem, 2008)

What was measured:
Type in all cases: nucleic-acid assay
[1] = test system: Nucleic Acid; assay: Binding affinity to synthetic double stranded DNA D1 at 1.5 uM at pH 6.0 by thermal denaturation study
Procedure, shortened: (§1)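 Parallel triplex melting: target duplex assembled from strands at 1.0 µM each, TFO third strand added at 1.5 µM. Buffer 20 mM sodium cacodylate, 100 mM NaCl, 10 mM MgCl₂, at the pH of the line. Samples heated to 80 °C for 5 min, cooled to 5 °C and held 30 min. Absorbance read at 260 nm while heating at 1.0 °C/min; Tm taken as the first-derivative maximum.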

[2] = test system: Nucleic Acid; assay: Binding affinity to synthetic oligonucleotide ON18 at 1.0 uM at pH 6.0 by thermal denaturation study
Procedure, shortened: (§2)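 Duplex melting: complementary strands at 1.0 µM each in 20 mM sodium cacodylate, 100 mM NaCl, 10 mM MgCl₂, at the pH of the line. Annealed at 80 °C for 5 min, then cooled to 5 °C and held 30 min. UV absorbance read at 260 nm with heating at 1.0 °C/min; Tm is the maximum of the first-derivative curve.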

[3] = test system: Nucleic Acid; assay: Binding affinity to synthetic double stranded DNA D1 at 1.5 uM at pH 7.2 by thermal denaturation study; procedure, shortened: as §1
[4] = test system: Nucleic Acid; assay: Binding affinity to synthetic oligonucleotide ON19 at 1.0 uM at pH 6.0 by thermal denaturation study; procedure, shortened: as §2
[5] = test system: Nucleic Acid; assay: Binding affinity to synthetic oligonucleotide ON19 at 1.0 uM at pH 7.2 by thermal denaturation study; procedure, shortened: as §2
[6] = test system: Nucleic Acid; assay: Binding affinity to synthetic oligonucleotide ON20 at 1.0 uM at pH 7.0 by thermal denaturation study
Procedure, shortened: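 DNA/RNA antiparallel duplex: each strand at 1.0 µM in 10 mM sodium phosphate, 140 mM NaCl, 1 mM EDTA, pH 7.0. Heated to 80 °C for 5 min, cooled to 5 °C and held 30 min. Absorbance followed at 260 nm during a 1.0 °C/min temperature ramp; Tm is the first-derivative maximum.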

| Tm [1] [°C] | Tm [2] [°C] | Tm [3] [°C] | Tm [4] [°C] | Tm [5] [°C] | Tm [6] [°C] | SMILES |
| --- | --- | --- | --- | --- | --- | --- |
| 13.5 | – | – | – | – | – | Cc1cn([C@H]2C[C@H](OP(=O)(O)OC[C@H]3O[C@@H](n4cc(C)c(=O)[nH]c4=O)C[C@@H]3OP(=O)(O)OC[C@H]3O[C@@H](n4cc(C)c(=O)[nH]c4=O)C[C@@H]3O[PH](O)(O)OC[C@H]3O[C@@H](n4cc(C)c(=O)[nH]c4=O)C[C@@H]3OP(=O)(O)OC[C@H]3O[C@@H](n4cc(C)c(=O)[nH]c4=O)C[C@@H]3OP(=O)(O)OC[C@H]3O[C@@H](n4cc(C)c(=O)[nH]c4=O)C[C@@H]3O)[C@@H](COC[C@@H](CCOc3ccc(-c4ncc[nH]4)c4ccccc34)OP(=O)(O)O[C@H]3C[C@H](n4ccc(N)nc4=O)O[C@@H]3COP(=O)(O)O[C@H]3C[C@H](n4cc(C)c(=O)[nH]c4=O)O[C@@H]3COP(=O)(O)O[C@H]3C[C@H](n4cc(C)c(=O)[nH]c4=O)O[C@@H]3COP(=O)(O)O[C@H]3C[C@H](n4cc(C)c(=O)[nH]c4=O)O[C@@H]3COP(=O)(O)O[C@H]3C[C@H](n4ccc(N)nc4=O)O[C@@H]3COP(=O)(O)O[C@H]3C[C@H](n4ccc(N)nc4=O)O[C@@H]3COP(=O)(O)O[C@H]3C[C@H](n4ccc(N)nc4=O)O[C@@H]3COP(=O)(O)O[C@H]3C[C@H](n4ccc(N)nc4=O)O[C@@H]3CO)O2)c(=O)[nH]c1=O |
| 46 | 34 | 20.5 | 56.5 | 56.5 | 59 | Cc1cn([C@H]2C[C@H](OP(=O)(O)OC[C@H]3O[C@@H](n4cc(C)c(=O)[nH]c4=O)C[C@@H]3OP(=O)(O)OC[C@H]3O[C@@H](n4cc(C)c(=O)[nH]c4=O)C[C@@H]3OP(=O)(O)OC[C@H]3O[C@@H](n4ccc(N)nc4=O)C[C@@H]3OP(=O)(O)OC[C@H]3O[C@@H](n4cc(C)c(=O)[nH]c4=O)C[C@@H]3OP(=O)(O)OC[C@H]3O[C@@H](n4cc(C)c(=O)[nH]c4=O)C[C@@H]3OP(=O)(O)OC[C@H]3O[C@@H](n4cc(C)c(=O)[nH]c4=O)C[C@@H]3O[PH](O)(O)OC[C@H]3O[C@@H](n4cc(C)c(=O)[nH]c4=O)C[C@@H]3OP(=O)(O)OC[C@H]3O[C@@H](n4cc(C)c(=O)[nH]c4=O)C[C@@H]3OP(=O)(O)OC[C@H]3O[C@@H](n4cc(C)c(=O)[nH]c4=O)C[C@@H]3O)[C@@H](COP(=O)(O)O[C@H]3C[C@H](n4ccc(N)nc4=O)O[C@@H]3COP(=O)(O)O[C@H]3C[C@H](n4ccc(N)nc4=O)O[C@@H]3COP(=O)(O)O[C@H]3C[C@H](n4ccc(N)nc4=O)O[C@@H]3COP(=O)(O)O[C@H]3C[C@H](n4ccc(N)nc4=O)O[C@@H]3COP(=O)(O)O[C@H](CO)CCOc3ccc(-c4nc5c6ccccc6c6ccccc6c5[nH]4)cc3)O2)c(=O)[nH]c1=O |
| 56.5 | 38 | 43 | 41 | 38 | – | Cc1cn([C@H]2C[C@H](OP(=O)(O)OC[C@H]3O[C@@H](n4ccc(N)nc4=O)C[C@@H]3OP(=O)(O)OC[C@H]3O[C@@H](n4cc(C)c(=O)[nH]c4=O)C[C@@H]3OP(=O)(O)O[C@@H](COCc3ccc(C#Cc4ccc5ccc6cccc7ccc4c5c67)cc3)COC[C@H]3O[C@@H](n4cc(C)c(=O)[nH]c4=O)C[C@@H]3OP(=O)(O)OC[C@H]3O[C@@H](n4cc(C)c(=O)[nH]c4=O)C[C@@H]3O[PH](O)(O)OC[C@H]3O[C@@H](n4cc(C)c(=O)[nH]c4=O)C[C@@H]3OP(=O)(O)OC[C@H]3O[C@@H](n4cc(C)c(=O)[nH]c4=O)C[C@@H]3OP(=O)(O)OC[C@H]3O[C@@H](n4cc(C)c(=O)[nH]c4=O)C[C@@H]3O)[C@@H](COC[C@H](COCc3ccc(C#Cc4ccc5ccc6cccc7ccc4c5c67)cc3)OP(=O)(O)O[C@H]3C[C@H](n4cc(C)c(=O)[nH]c4=O)O[C@@H]3COP(=O)(O)O[C@H]3C[C@H](n4cc(C)c(=O)[nH]c4=O)O[C@@H]3COP(=O)(O)O[C@H]3C[C@H](n4ccc(N)nc4=O)O[C@@H]3COP(=O)(O)O[C@H]3C[C@H](n4ccc(N)nc4=O)O[C@@H]3COP(=O)(O)O[C@H]3C[C@H](n4ccc(N)nc4=O)O[C@@H]3COP(=O)(O)O[C@H]3C[C@H](n4ccc(N)nc4=O)O[C@@H]3CO)O2)c(=O)[nH]c1=O |
| 43.5 | 34.5 | 25 | 51 | 50.5 | 51 | Cc1cn([C@H]2C[C@H](OP(=O)(O)OC[C@H]3O[C@@H](n4cc(C)c(=O)[nH]c4=O)C[C@@H]3OP(=O)(O)OC[C@H]3O[C@@H](n4cc(C)c(=O)[nH]c4=O)C[C@@H]3O[PH](O)(O)OC[C@H]3O[C@@H](n4cc(C)c(=O)[nH]c4=O)C[C@@H]3OP(=O)(O)OC[C@H]3O[C@@H](n4cc(C)c(=O)[nH]c4=O)C[C@@H]3OP(=O)(O)OC[C@H]3O[C@@H](n4cc(C)c(=O)[nH]c4=O)C[C@@H]3O)[C@@H](COC[C@@H](CCOc3ccc(-c4nc5c6ccccc6c6ccccc6c5[nH]4)cc3)OP(=O)(O)O[C@H]3C[C@H](n4ccc(N)nc4=O)O[C@@H]3COP(=O)(O)O[C@H]3C[C@H](n4cc(C)c(=O)[nH]c4=O)O[C@@H]3COP(=O)(O)O[C@H]3C[C@H](n4cc(C)c(=O)[nH]c4=O)O[C@@H]3COP(=O)(O)O[C@H]3C[C@H](n4cc(C)c(=O)[nH]c4=O)O[C@@H]3COP(=O)(O)O[C@H]3C[C@H](n4ccc(N)nc4=O)O[C@@H]3COP(=O)(O)O[C@H]3C[C@H](n4ccc(N)nc4=O)O[C@@H]3COP(=O)(O)O[C@H]3C[C@H](n4ccc(N)nc4=O)O[C@@H]3COP(=O)(O)O[C@H]3C[C@H](n4ccc(N)nc4=O)O[C@@H]3CO)O2)c(=O)[nH]c1=O |
| 44.5 | 36 | 20.5 | 53 | 52 | – | Cc1cn([C@H]2C[C@H](OP(=O)(O)OC[C@H]3O[C@@H](n4cc(C)c(=O)[nH]c4=O)C[C@@H]3OP(=O)(O)OC[C@H]3O[C@@H](n4cc(C)c(=O)[nH]c4=O)C[C@@H]3OP(=O)(O)OC[C@H]3O[C@@H](n4ccc(N)nc4=O)C[C@@H]3OP(=O)(O)OC[C@H]3O[C@@H](n4cc(C)c(=O)[nH]c4=O)C[C@@H]3OP(=O)(O)OC[C@H]3O[C@@H](n4cc(C)c(=O)[nH]c4=O)C[C@@H]3OP(=O)(O)OC[C@H]3O[C@@H](n4cc(C)c(=O)[nH]c4=O)C[C@@H]3O[PH](O)(O)OC[C@H]3O[C@@H](n4cc(C)c(=O)[nH]c4=O)C[C@@H]3OP(=O)(O)OC[C@H]3O[C@@H](n4cc(C)c(=O)[nH]c4=O)C[C@@H]3OP(=O)(O)OC[C@H]3O[C@@H](n4cc(C)c(=O)[nH]c4=O)C[C@@H]3O)[C@@H](COP(=O)(O)O[C@H]3C[C@H](n4ccc(N)nc4=O)O[C@@H]3COP(=O)(O)O[C@H]3C[C@H](n4ccc(N)nc4=O)O[C@@H]3COP(=O)(O)O[C@H]3C[C@H](n4ccc(N)nc4=O)O[C@@H]3COP(=O)(O)O[C@H]3C[C@H](n4ccc(N)nc4=O)O[C@@H]3COP(=O)(O)O[C@H](CO)COCc3ccc(C#Cc4ccc5ccc6cccc7ccc4c5c67)cc3)O2)c(=O)[nH]c1=O |
| 39.5 | 30 | 21.5 | 44.5 | – | – | Cc1cn([C@H]2C[C@H](OP(=O)(O)OC[C@H]3O[C@@H](n4cc(C)c(=O)[nH]c4=O)C[C@@H]3OP(=O)(O)OC[C@H]3O[C@@H](n4cc(C)c(=O)[nH]c4=O)C[C@@H]3O[PH](O)(O)OC[C@H]3O[C@@H](n4cc(C)c(=O)[nH]c4=O)C[C@@H]3OP(=O)(O)OC[C@H]3O[C@@H](n4cc(C)c(=O)[nH]c4=O)C[C@@H]3OP(=O)(O)OC[C@H]3O[C@@H](n4cc(C)c(=O)[nH]c4=O)C[C@@H]3O)[C@@H](COC[C@@H](COCc3ccc(C#Cc4ccc5ccc6cccc7ccc4c5c67)cc3)OP(=O)(O)O[C@H]3C[C@H](n4ccc(N)nc4=O)O[C@@H]3COP(=O)(O)O[C@H]3C[C@H](n4cc(C)c(=O)[nH]c4=O)O[C@@H]3COP(=O)(O)O[C@H]3C[C@H](n4cc(C)c(=O)[nH]c4=O)O[C@@H]3COP(=O)(O)O[C@H]3C[C@H](n4cc(C)c(=O)[nH]c4=O)O[C@@H]3COP(=O)(O)O[C@H]3C[C@H](n4ccc(N)nc4=O)O[C@@H]3COP(=O)(O)O[C@H]3C[C@H](n4ccc(N)nc4=O)O[C@@H]3COP(=O)(O)O[C@H]3C[C@H](n4ccc(N)nc4=O)O[C@@H]3COP(=O)(O)O[C@H]3C[C@H](n4ccc(N)nc4=O)O[C@@H]3CO)O2)c(=O)[nH]c1=O |
| 35.5 | 23 | 18.5 | 46 | 46 | 49 | Cc1cn([C@H]2C[C@H](OP(=O)(O)OC[C@H]3O[C@@H](n4cc(C)c(=O)[nH]c4=O)C[C@@H]3OP(=O)(O)OC[C@H]3O[C@@H](n4cc(C)c(=O)[nH]c4=O)C[C@@H]3O[PH](O)(O)OC[C@H]3O[C@@H](n4cc(C)c(=O)[nH]c4=O)C[C@@H]3OP(=O)(O)OC[C@H]3O[C@@H](n4cc(C)c(=O)[nH]c4=O)C[C@@H]3OP(=O)(O)OC[C@H]3O[C@@H](n4cc(C)c(=O)[nH]c4=O)C[C@@H]3O)[C@@H](COC[C@@H](CCOc3ccc(-c4nc5c6ccccc6c6ccccc6c5[nH]4)c4ccccc34)OP(=O)(O)O[C@H]3C[C@H](n4ccc(N)nc4=O)O[C@@H]3COP(=O)(O)O[C@H]3C[C@H](n4cc(C)c(=O)[nH]c4=O)O[C@@H]3COP(=O)(O)O[C@H]3C[C@H](n4cc(C)c(=O)[nH]c4=O)O[C@@H]3COP(=O)(O)O[C@H]3C[C@H](n4cc(C)c(=O)[nH]c4=O)O[C@@H]3COP(=O)(O)O[C@H]3C[C@H](n4ccc(N)nc4=O)O[C@@H]3COP(=O)(O)O[C@H]3C[C@H](n4ccc(N)nc4=O)O[C@@H]3COP(=O)(O)O[C@H]3C[C@H](n4ccc(N)nc4=O)O[C@@H]3COP(=O)(O)O[C@H]3C[C@H](n4ccc(N)nc4=O)O[C@@H]3CO)O2)c(=O)[nH]c1=O |
